Data from ChEMBL document CHEMBL4673374, “Synthesis of mitochondria-targeted coumarin-3-carboxamide fluorescent derivatives: Inhibiting mitochondrial TrxR2 and cell proliferation on breast cancer cells” (Bioorg Med Chem Lett, 2021).
The source made the active and inactive calls. The calls are words filed in the database; no cut-off is given here.

What was measured:
[1] = test system: MDA-MB-231; assay: Induction of mitochondrial membrane potential loss in human MDA-MB-231 cells after 24 hrs by TMRE staining based flow cytometric analysis; format: functional, cell-based; settings: dose 2-8 µM
[2] = test system: MDA-MB-231; assay: Induction of apoptosis in human MDA-MB-231 cells assessed as early apoptotic cells at 2 uM incubated for 48 hrs by Annexin V-FITC/PI staining based flow cytometric analysis (reference value: 2.08 %); format: functional
[3] = test system: MDA-MB-231; assay: Inhibition of TrxR activity in human MDA-MB-231 cell mitochondrial extracts at 10 uM incubated for 4 hrs; settings: Mitochondria
In short: (§1)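 MDA-MB-231 cells treated with 10 μM compound for 4 h. Total-cell and mitochondrial extracts assayed for TrxR activity with a micro oxidized thioredoxin reductase kit. Mean ± SD, n = 3.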

[4] = Drug localization in mitochondria of human MDA-MB-231 cells at 1 uM incubated for 30 mins by MTDR staining based laser confocal microscopic analysis; format: ADME; settings: mda-mb-231, 0.5 h
[5] = test system: MCF-10A; assay: Cytotoxicity against human MCF-10A cells after 48 hrs by MTT assay; format: cell-based
In short: (§2)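 MTT viability read after 48 h exposure of three breast cancer lines and non-tumorigenic MCF-10A breast cells; IC50 reported as mean ± SD from at least three independent experiments. Butyl-TPP and tamoxifen run alongside as references. Sulforhodamine B assay used as a cross-check.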

[6] = test system: MDA-MB-231; assay: Induction of ROS generation in human MDA-MB-231 cells after 6 hrs by DCFH-DA staining based flow cytometric analysis; format: functional, cell-based
In short: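 MDA-MB-231 cells treated for 6 h, then intracellular ROS probed with DCFH-DA. Geometric mean fluorescence measured by flow cytometry. Mean ± SD, n = 3.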

[7] = test system: MDA-MB-231; assay: Induction of apoptosis in human MDA-MB-231 cells assessed as early apoptotic cells at 4 uM incubated for 48 hrs by Annexin V-FITC/PI staining based flow cytometric analysis (reference value: 2.08 %); format: functional
[8] = test system: MDA-MB-231; assay: Induction of apoptosis in human MDA-MB-231 cells assessed as late apoptotic or necrotic cells at 8 uM incubated for 48 hrs by Annexin V-FITC/PI staining based flow cytometric analysis (reference value: 3.51 %); format: functional
[9] = test system: SK-BR-3; assay: Cytotoxicity against human SK-BR-3 cells after 48 hrs by MTT assay; format: functional, cell-based; settings: SK-BR-3, 48 h; in short: as §2
[10] = test system: MDA-MB-231; assay: Induction of mitochondrial membrane potential loss in human MDA-MB-231 cells assessed as TMRE high cells at 2 uM after 24 hrs by TMRE staining based flow cytometric analysis (reference value: 1.79%); format: functional
[11] = Drug uptake in human MDA-MB-231 cells assessed as blue fluorescence at 8 uM measured after 0.5 to 1.5 hrs by flow cytometric analysis; format: ADME, cell-based; settings: mda-mb-231, 8 µM, TDE = time-dependent effect, time 0.5-1.5 hrs
In short: (§3)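 Uptake read from native blue fluorescence (λex ~420, λem ~475 nm) by flow cytometry as geometric mean intensity. Dose series read after 2 h. Time course run at 8 μM over several durations. Mean ± SD, n = 3.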

[12] = test system: MDA-MB-231; assay: Induction of mitochondrial membrane potential loss in human MDA-MB-231 cells assessed as TMRE high cells at 4 uM after 24 hrs by TMRE staining based flow cytometric analysis (reference value: 1.79%); format: functional
[13] = test system: MDA-MB-231; assay: Inhibition of TrxR activity in human MDA-MB-231 cells at 10 uM incubated for 4 hrs; format: cell-based; in short: as §1
[14] = Stability of compound in methanol-water after 3 days by HPLC-MS analysis; format: physicochemical; settings: 72 h; time 3 day
[15] = test system: MDA-MB-231; assay: Cytotoxicity against human MDA-MB-231 cells after 48 hrs by MTT assay; format: functional, cell-based; settings: MDA-MB-231, 48 h; in short: as §2
[16] = test system: MCF7; assay: Cytotoxicity against human MCF7 cells after 48 hrs by MTT assay; format: functional, cell-based; settings: MCF7, 48 h; in short: as §2
[17] = Drug uptake in human MDA-MB-231 cells assessed as blue fluorescence after 2 hrs by flow cytometric analysis; format: ADME, cell-based; settings: mda-mb-231, 2 h, dose 1-16 µM; in short: as §3
[18] = test system: MDA-MB-231; assay: Induction of cell death in human MDA-MB-231 cells assessed as reduction in cell viability at 2 to 8 uM preincubated with BSO for 24 hrs followed by compound addition and measured after 24 hrs MTT assay; format: functional; settings: dose 2-8 µM
In short: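 MDA-MB-231 cells pretreated with buthionine sulfoximine (50 μM, 24 h) to deplete GSH, then exposed to test compound for a further 24 h. Viability read by MTT. Means ± SD, n = 3.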

[19] = test system: MDA-MB-231; assay: Induction of apoptosis in human MDA-MB-231 cells assessed as late apoptotic or necrotic cells at 4 uM incubated for 48 hrs by Annexin V-FITC/PI staining based flow cytometric analysis (reference value: 3.51 %); format: functional
[20] = test system: MDA-MB-231; assay: Induction of mitochondrial membrane potential loss in human MDA-MB-231 cells assessed as TMRE high cells at 8 uM after 24 hrs by TMRE staining based flow cytometric analysis (reference value: 1.79%); format: functional
[21] = test system: MDA-MB-231; assay: Induction of apoptosis in human MDA-MB-231 cells assessed as early apoptotic cells at 8 uM incubated for 48 hrs by Annexin V-FITC/PI staining based flow cytometric analysis (reference value: 2.08 %); format: functional
[22] = test system: MDA-MB-231; assay: Induction of mitochondrial membrane depolarization in human MDA-MB-231 cells at 2 to 8 uM preincubated with BSO for 24 hrs followed by compound addition by flow cytometric analysis; format: functional; settings: dose 2-8 µM
In short: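 MDA-MB-231 cells pretreated with 50 μM buthionine sulfoximine for 24 h to deplete GSH, then exposed to compound. Mitochondrial membrane potential determined by flow cytometry. Mean ± SD, n = 3.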

[23] = test system: MDA-MB-231; assay: Induction of cell death in human MDA-MB-231 cells assessed as reduction in cell viability preincubated with CsA for 2 hrs followed by compound addition and measured after 48 hrs by MTT assay; format: functional, cell-based
In short: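 MDA-MB-231 cells pre-incubated 2 h with cyclosporin A (2 and 4 μM), then exposed to compound for 48 h. Viability read by MTT. Mean ± SD, n = 3.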

[24] = Drug localization in mitochondria of human MDA-MB-231 cells at 1 uM incubated for 30 mins in presence of CCCP by MTDR staining based laser confocal microscopic analysis; format: ADME; settings: mda-mb-231, 0.5 h
[25] = test system: MDA-MB-231; assay: Induction of mitochondrial membrane potential loss in human MDA-MB-231 cells assessed as TMRE low/caspase low cells at 4 uM after 24 hrs by TMRE staining based flow cytometric analysis (reference value: 98.21%); format: functional
[26] = test system: MDA-MB-231; assay: Down regulation of TrxR expression in human MDA-MB-231 cells incubated for 48 hrs by Western blot analysis; format: functional, cell-based; settings: dose 2-8 µM
In short: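 MDA-MB-231 cells exposed at 2, 4 and 8 μM for 48 h. TrxR2 protein detected by Western blot and quantified by gray-value scanning. Mean ± SD, n = 3.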

[27] = test system: MDA-MB-231; assay: Induction of apoptosis in human MDA-MB-231 cells assessed as late apoptotic or necrotic cells at 2 uM incubated for 48 hrs by Annexin V-FITC/PI staining based flow cytometric analysis (reference value: 3.51 %); format: functional
[28] = test system: MDA-MB-231; assay: Induction of mitochondrial membrane potential loss in human MDA-MB-231 cells assessed as TMRE low/caspase low cells at 8 uM after 24 hrs by TMRE staining based flow cytometric analysis (reference value: 98.21%); format: functional
[29] = test system: MDA-MB-231; assay: Induction of mitochondrial membrane potential loss in human MDA-MB-231 cells assessed as TMRE low/caspase low cells at 2 uM after 24 hrs by TMRE staining based flow cytometric analysis (reference value: 98.21%); format: functional

CCN(CC)c1ccc2cc(C(=O)NCCCC[P+](c3ccccc3)(c3ccccc3)c3ccccc3)c(=O)oc2c1
Activity [1]: Dose-dependent effect | Activity [2]: 1.2% | inhibition [3]: Active | Drug uptake [4]: Active | IC50 [5]: 45.3 µM | Activity [6]: Dose-dependent effect | Activity [7]: 6.47% | Activity [8]: 65.07% | IC50 [9]: 3.46 µM | Activity [10]: 21.04% | Drug uptake [11]: Tde | Activity [12]: 29.45% | inhibition [13]: Active | Stabilty [14]: Stable | IC50 [15]: 3.03 µM | IC50 [16]: 3.26 µM | Drug uptake [17]: Dose-dependent effect | Activity [18]: 50% | Activity [19]: 24.09% | Activity [20]: 39.37% | Activity [21]: 1.89% | Activity [22]: 13% | Activity [23]: inactive | Drug uptake [24]: Not Active | Activity [25]: 70.55% | Activity [26]: Active | Activity [27]: 14.69% | Activity [28]: 60.63% | Activity [29]: 78.96%

CC/C(=C(\c1ccccc1)c1ccc(OCCN(C)C)cc1)c1ccccc1 [TAMOXIFEN]
IC50 [5]: > 50 µM | IC50 [16]: 15.2 µM

CCCCNC(=O)c1cc2ccc(N(CC)CC)cc2oc1=O
IC50 [5]: > 100 µM | IC50 [9]: > 100 µM | IC50 [15]: > 100 µM | IC50 [16]: > 100 µM

CCN(CC)c1ccc2cc(C(=O)OCCCC[P+](c3ccccc3)(c3ccccc3)c3ccccc3)c(=O)oc2c1
IC50 [5]: 83.7 µM | IC50 [9]: 30.9 µM | Drug uptake [11]: Tde | Stabilty [14]: Unstable | IC50 [15]: 29.4 µM | IC50 [16]: 27.8 µM | Drug uptake [17]: Dose-dependent effect

CCN(Cc1ccccc1)c1ccc2cc(C(=O)NCCCC[P+](c3ccccc3)(c3ccccc3)c3ccccc3)c(=O)oc2c1
IC50 [5]: 15.1 µM | IC50 [9]: 2.73 µM | IC50 [15]: 3.73 µM | IC50 [16]: 4.9 µM

CCCC[P+](c1ccccc1)(c1ccccc1)c1ccccc1
IC50 [5]: > 100 µM | IC50 [9]: > 100 µM | IC50 [15]: > 100 µM | IC50 [16]: 57.4 µM
